Converted amounts (≈) assume the structure as drawn. Values belong to the molecule of their own block, whether it stands above or below them.
Experiments:
Pseudomonas aeruginosa [1] = test: Antibiofilm activity against Pseudomonas aeruginosa at 50 ug/ml after 24 hrs by microplate reader analysis; format: functional
Pseudomonas aeruginosa [2] = test: Antibacterial activity against Pseudomonas aeruginosa assessed as growth inhibition at 50 ug/ml after 24 hrs by microplate reader analysis; format: functional; conditions: read-out: GI
Pseudomonas aeruginosa [3] = test: Reduction of extracellular DNA in Pseudomonas aeruginosa biofilm after 48 hrs by UV-spectrophotometry; format: functional, organism-based
In short: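 eDNA measured as the change in absorbance of biofilm lysate at 260 nm versus untreated controls; mean ± standard deviation.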

Pseudomonas aeruginosa [4] = test: Antibiofilm activity against Pseudomonas aeruginosa after 24 hrs by microplate reader analysis; format: functional, organism-based
In short: (§1)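 IC50 for growth and biofilm formation found by serial dilution to the concentration giving 50% inhibition.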

Pseudomonas aeruginosa [5] = test: Inhibition of MDH in Pseudomonas aeruginosa biofilm after 48 hrs by UV-spectrophotometry
In short: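 MDH in biofilm read as the change in absorbance of the reaction mixture at 340 nm, relative to untreated controls; mean ± standard deviation.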

Pseudomonas aeruginosa [6] = test: Antibacterial activity against Pseudomonas aeruginosa assessed as growth inhibition after 24 hrs by microplate reader analysis; format: functional, organism-based; in short: as §1

Compound: CCOC(=O)C1=C(NC2CCC2)C(=O)N(C2CCC2)C1C(=O)OCC (stereo not drawn)
inhibition at 50 µg/mL (Pseudomonas aeruginosa [1]): 41.3% | inhibition of growth at 50 µg/mL (Pseudomonas aeruginosa [2]): 40.9%

Compound: CCOC(=O)C1=C(Nc2cccc(C(=O)OCC)c2)C(=O)N(c2cccc(C(=O)OCC)c2)C1C(=O)OCC (stereo not drawn)
inhibition at 50 µg/mL (Pseudomonas aeruginosa [1]): 42% | inhibition of growth at 50 µg/mL (Pseudomonas aeruginosa [2]): 15.4%

IC50 (Pseudomonas aeruginosa [4]): 40.2 µg/mL (≈ 88.5 µM) | inhibition (Pseudomonas aeruginosa [5]): Dose-dependent effect
Compound: CCOC(=O)C1=C(Nc2ccc(OC)cc2)C(=O)N(c2ccc(OC)cc2)C1C(=O)OCC (stereo not drawn)
Activity (Pseudomonas aeruginosa [3]): Dose-dependent effect | inhibition at 50 µg/mL (Pseudomonas aeruginosa [1]): 61.4% | IC50 (Pseudomonas aeruginosa [6]): 34.2 µg/mL (≈ 75.3 µM) | inhibition of growth at 50 µg/mL (Pseudomonas aeruginosa [2]): 80.8%

IC50 (Pseudomonas aeruginosa [4]): 47.4 µg/mL (≈ 105 µM) | inhibition (Pseudomonas aeruginosa [5]): Dose-dependent effect
Compound: CCOC(=O)C1=C(Nc2ccc(CC)cc2)C(=O)N(c2ccc(CC)cc2)C1C(=O)OCC (stereo not drawn)
Activity (Pseudomonas aeruginosa [3]): Dose-dependent effect | inhibition at 50 µg/mL (Pseudomonas aeruginosa [1]): 53.2% | IC50 (Pseudomonas aeruginosa [6]): 42.2 µg/mL (≈ 93.7 µM) | inhibition of growth at 50 µg/mL (Pseudomonas aeruginosa [2]): 65.8%

Compound: CCOC(=O)C1=C(NC2CC2)C(=O)N(C2CC2)C1C(=O)OCC (stereo not drawn)
inhibition at 50 µg/mL (Pseudomonas aeruginosa [1]): 11.8% | inhibition of growth at 50 µg/mL (Pseudomonas aeruginosa [2]): 26.6%

Compound: CCOC(=O)C1=C(Nc2cccc(C)c2)C(=O)N(c2cccc(C)c2)C1C(=O)OCC (stereo not drawn)
inhibition at 50 µg/mL (Pseudomonas aeruginosa [1]): 29.3% | IC50 (Pseudomonas aeruginosa [6]): 48.4 µg/mL (≈ 115 µM) | inhibition of growth at 50 µg/mL (Pseudomonas aeruginosa [2]): 55.5%

Compound: CCOC(=O)C1=C(Nc2ccccc2)C(=O)N(c2ccccc2)C1C(=O)OCC (stereo not drawn)
inhibition at 50 µg/mL (Pseudomonas aeruginosa [1]): 35.5% | IC50 (Pseudomonas aeruginosa [6]): 50 µg/mL (≈ 127 µM) | inhibition of growth at 50 µg/mL (Pseudomonas aeruginosa [2]): 50.4%

IC50 (Pseudomonas aeruginosa [4]): 39 µg/mL (≈ 70.6 µM) | inhibition (Pseudomonas aeruginosa [5]): Dose-dependent effect
Compound: CCOC(=O)C1=C(Nc2ccc(Br)cc2)C(=O)N(c2ccc(Br)cc2)C1C(=O)OCC (stereo not drawn)
Activity (Pseudomonas aeruginosa [3]): Dose-dependent effect | inhibition at 50 µg/mL (Pseudomonas aeruginosa [1]): 65.4% | IC50 (Pseudomonas aeruginosa [6]): 38.4 µg/mL (≈ 69.5 µM) | inhibition of growth at 50 µg/mL (Pseudomonas aeruginosa [2]): 76.8%

inhibition (Pseudomonas aeruginosa [5]): Dose-dependent effect
Compound: CC[C@H]1OC(=O)[C@H](C)[C@@H](O[C@H]2C[C@@](C)(OC)[C@@H](O)[C@H](C)O2)[C@H](C)[C@@H](O[C@@H]2O[C@H](C)C[C@H](N(C)C)[C@H]2O)[C@](C)(O)C[C@@H](C)C(=O)[C@H](C)[C@@H](O)[C@]1(C)O [ERYTHROMYCIN]
Activity (Pseudomonas aeruginosa [3]): Dose-dependent effect | inhibition at 50 µg/mL (Pseudomonas aeruginosa [1]): 45.7% | IC50 (Pseudomonas aeruginosa [6]): 33.2 µg/mL (≈ 45.2 µM) | inhibition of growth at 50 µg/mL (Pseudomonas aeruginosa [2]): 67.6%

Compound: CCOC(=O)C1=C(Nc2ccc(Cl)cc2)C(=O)N(c2ccc(Cl)cc2)C1C(=O)OCC (stereo not drawn)
inhibition at 50 µg/mL (Pseudomonas aeruginosa [1]): 20.7% | IC50 (Pseudomonas aeruginosa [6]): 41.6 µg/mL (≈ 89.8 µM) | inhibition of growth at 50 µg/mL (Pseudomonas aeruginosa [2]): 68.6%

Compound: CCOC(=O)C1=C(Nc2cccc(F)c2)C(=O)N(c2cccc(F)c2)C1C(=O)OCC (stereo not drawn)
inhibition at 50 µg/mL (Pseudomonas aeruginosa [1]): 27.5% | inhibition of growth at 50 µg/mL (Pseudomonas aeruginosa [2]): 20.3%

Compound: CCOC(=O)C1=C(Nc2ccc(C)cc2)C(=O)N(c2ccc(C)cc2)C1C(=O)OCC (stereo not drawn)
inhibition at 50 µg/mL (Pseudomonas aeruginosa [1]): 13.6% | inhibition of growth at 50 µg/mL (Pseudomonas aeruginosa [2]): 34%

Compound: CCOC(=O)C1=C(Nc2cc(C)cc(C)c2)C(=O)N(c2cc(C)cc(C)c2)C1C(=O)OCC (stereo not drawn)
inhibition at 50 µg/mL (Pseudomonas aeruginosa [1]): 28.9% | inhibition of growth at 50 µg/mL (Pseudomonas aeruginosa [2]): 32.5%

Compound: CCOC(=O)C1=C(Nc2ccc(C(=O)OCC)cc2)C(=O)N(c2ccc(C(=O)OCC)cc2)C1C(=O)OCC (stereo not drawn)
inhibition at 50 µg/mL (Pseudomonas aeruginosa [1]): 37.8% | inhibition of growth at 50 µg/mL (Pseudomonas aeruginosa [2]): 44.7%

IC50 (Pseudomonas aeruginosa [4]): 48.4 µg/mL (≈ 100 µM) | inhibition (Pseudomonas aeruginosa [5]): Dose-dependent effect
Compound: CCOC(=O)C1=C(Nc2ccc(OCC)cc2)C(=O)N(c2ccc(OCC)cc2)C1C(=O)OCC (stereo not drawn)
Activity (Pseudomonas aeruginosa [3]): Dose-dependent effect | inhibition at 50 µg/mL (Pseudomonas aeruginosa [1]): 53.8% | IC50 (Pseudomonas aeruginosa [6]): 46.6 µg/mL (≈ 96.6 µM) | inhibition of growth at 50 µg/mL (Pseudomonas aeruginosa [2]): 63.1%

IC50 (Pseudomonas aeruginosa [4]): 28.8 µg/mL (≈ 62.2 µM) | inhibition (Pseudomonas aeruginosa [5]): Dose-dependent effect
Compound: CCOC(=O)C1=C(Nc2cccc(Cl)c2)C(=O)N(c2cccc(Cl)c2)C1C(=O)OCC (stereo not drawn)
Activity (Pseudomonas aeruginosa [3]): Dose-dependent effect | inhibition at 50 µg/mL (Pseudomonas aeruginosa [1]): 70.2% | IC50 (Pseudomonas aeruginosa [6]): 27.8 µg/mL (≈ 60 µM) | inhibition of growth at 50 µg/mL (Pseudomonas aeruginosa [2]): 83%

— ChEMBL document CHEMBL3351850, “Synthesis and anti-biofilm activities of dihydro-pyrrol-2-one derivatives on Pseudomonas aeruginosa” (Bioorg Med Chem Lett, 2015)
